In the RNAGym collection of RNA variant scans (doi:10.1126/science.aae0568):
Variants at the floor of the assay were thinned out.

B1: tRNA (parent)
chain: GUUCCGUUGGCGUAAUGGUAACGCGUCUCCCUCCUAAGGAGAAGACUGCGGGUUCGAGUCCCGUACGGAACG

Variants of: B1
Assay: yeast fitness relative to wild type (ratio to wild type); higher = fitter; tRNA-Arg(CCU), competitive growth, 37 C, YPD
Procedure, shortened: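 Gene amplicons from the start population and from each of six end populations were read by 100-nucleotide paired-end sequencing. Those end populations came from pooled Saccharomyces cerevisiae strains carrying tRNA-Arg(CCU) gene variants at the native locus, competed in YPD at 37°C for 24 hours. Fitness relative to wild type was worked out from changes in genotype frequencies. Genotypes needed ≥ 100 starting reads, and estimates < 0.5 were set to 0.5.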

**Q.** Which yeast fitness does the source give for GUUCCGUUGGCAUAAUGGUAAAGAGUCUCCCUCCUUAGGAGAAGACUGCGGGAUCGAGUCCCGUACGGAACG [G12A C22A C24A A36U U53A] here?
**A.** Its yeast fitness is no more than 0.5.

**Q.** With GUUCCGUUGGCAUAAUGGUAAGGCGUCUCCCUCCUAAGGAGAAGGCUGUGGGAUCGAGUCCCGUAGGGAACG [G12A C22G A45G C49U U53A C66G] as the variant, how does the yeast fitness read?
**A.** Its yeast fitness is no more than 0.5.

**Q.** With GUUCCGUUGGCAUAAUGGUAAGGCGUCUCCCUCCUAAGGAGAAGACUGCGGGUUCGCGUCCCGUACGGAACG [G12A C22G A57C] as the variant, how does the yeast fitness read?
**A.** Its yeast fitness is 0.549.

**Q.** Which yeast fitness does the source give for GUUCCGUUGGCAUAAUGGUAAGGCGUCUCCCUCCUAAGGAGAAGACUGCGGGUUCGAGUCCCGUACGGUACG [G12A C22G A69U] here?
**A.** The yeast fitness was 0.791.

**Q.** With GUUCCGUUGGCAUAAUGGUAAGGCGUCUCCGUCCUAAGGAGAAGACUGCGGGUUCGAGUCCCGUACGGAACG [G12A C22G C31G] as the variant, how does the yeast fitness read?
**A.** Its yeast fitness is 0.662.

**Q.** With GUUCCGUUGGCAUAAUGGUAAGGCGUCUCCCUCCUAAGGAGAAGACUGCGGCUUCGACUCCCGUUCGGAACG [G12A C22G G52C G58C A65U] as the variant, how does the yeast fitness read?
**A.** Its yeast fitness is 0.53.

**Q.** Which yeast fitness does the source give for GUUCCGUUGGCAUAAUGGUAAUGCGUCUCCCUCCUAAGGAGAAGACUGCGGGUUCGAGUCCCGUACGGAACG [G12A C22U] here?
**A.** The yeast fitness was 0.873.

**Q.** With GUUCCGUUGGCAUAAUGGUAAUGCGUCUCCCUCCUAUGGAGAAGACUGCCGGUUCGAGUCCCGUAUGGAACG [G12A C22U A37U G50C C66U] as the variant, how does the yeast fitness read?
**A.** The yeast fitness was 0.538.

**Q.** With GUUCCGUUGGCAUAAUGGUAAUGUGUCUCCCUCCUAAGGAGAAGACUGCGGGUUCGAGUCCCGUACGGAACG [G12A C22U C24U] as the variant, how does the yeast fitness read?
**A.** Its yeast fitness is no more than 0.5.

**Q.** Which yeast fitness does the source give for GUUCCGUUGGCAUAAUGGUAAUGCGUCUCGAUCCUAAGCAGAAGACUGCGGGUUCGGGUCCCGUACGGAACG [G12A C22U C30G C31A G39C A57G] here?
**A.** Its yeast fitness is no more than 0.5.

**Q.** Which yeast fitness does the source give for GUUCCGUUGGCAUAAUGGUAAUGCGUCUCCGUCCUAAGGAGAAGACUCCGGGUUCGAGUCCCGUACGGAACG [G12A C22U C31G G48C] here?
**A.** Its yeast fitness is no more than 0.5.

**Q.** For GUUCCGUUGGCAUAAUGGUAACGAGUCUCCCUCCUAAGGAGAAGACUGCGGGUUCGAGUCCCGUACGGAACG [G12A C24A], which yeast fitness is on record?
**A.** The yeast fitness was 0.751.

**Q.** With GUUCCGUUGGCAUAAUGGUAACGAGUCUCCCUCCUCAGGAGAAGACUGCGGGUUCGAGUCCCGUACGGACCG [G12A C24A A36C A70C] as the variant, how does the yeast fitness read?
**A.** The yeast fitness was no more than 0.5.

**Q.** For GUUCCGUUGGCAUAAUGGUAACGAGUCUCCCUCCUUAGGAGAAGACUGCGGGUUCGAGUCUCGUACUGAACG [G12A C24A A36U C61U G67U], which yeast fitness is on record?
**A.** The yeast fitness was 0.69.

**Q.** For GUUCCGUUGGCAUAAUGGUAACGAGUCUCCCUCCUUAGGAGAAGACUGCGGGUCCGAGUCUCGUACGGAACG [G12A C24A A36U U54C C61U], which yeast fitness is on record?
**A.** The yeast fitness was no more than 0.5.

**Q.** For GUUCCGUUGGCAUAAUGGUAACGAGUAUCCCUCCUAAGGAGAAGACUGCGGGUUCGAGUCCCGUACGGAACG [G12A C24A C27A], which yeast fitness is on record?
**A.** The yeast fitness was no more than 0.5.

**Q.** For GUUCCGUUGGCAUAAUGGUAACGGGUCUCCCUCCUAAGGAGAAGACUGCGGGUUCGAGUCCCGUACGGAACG [G12A C24G], which yeast fitness is on record?
**A.** The yeast fitness was 0.758.

**Q.** With GUUCCGUUGGCAUAAUGGUAACGGGUCUCCCUCCUGAGGAGAAGACUGCGGGUUCGAGUCCCGUUCGGAACG [G12A C24G A36G A65U] as the variant, how does the yeast fitness read?
**A.** The yeast fitness was no more than 0.5.

**Q.** For GUUCCGUUGGCAUAAUGGUAACGGGUCUCCCUCCUAAGGAGACGACUGCGGGUUCGAGUCCUGUGCGGAACG [G12A C24G A43C C62U A65G], which yeast fitness is on record?
**A.** The yeast fitness was 0.636.

**Q.** Which yeast fitness does the source give for GUUCCGUUGGCAUAAUGGUAACGGGUCUACCUCCUAAGGAGAAGACUGCGGGUUCGAGUCCCGUACGGUGCG [G12A C24G C29A A69U A70G] here?
**A.** The yeast fitness was no more than 0.5.

**Q.** With GUUCCGUUGGCAUAAUGGUAACGGGUCUACCUCCUAAGGAGAAGACUGCGGGUUUGAGUCGCGUGCGAAACG [G12A C24G C29A C55U C61G A65G G68A] as the variant, how does the yeast fitness read?
**A.** Its yeast fitness is no more than 0.5.

**Q.** With GUUCCGUUGGCAUAAUGGUAACGGGUCUACCUCCUAAGGAGAAGACAGCGGGUUCGAGUCCAGUACGGAACG [G12A C24G C29A U47A C62A] as the variant, how does the yeast fitness read?
**A.** The yeast fitness was no more than 0.5.

**Q.** With GUUCCGUUGGCAUAAUGGUAACGGGUCUCCCUACUAAGGCGAAGACUGCGGGUUCGAGUCCCGUACGGAACG [G12A C24G C33A A40C] as the variant, how does the yeast fitness read?
**A.** The yeast fitness was no more than 0.5.

**Q.** With GUUCCGUUGGCAUAAUGGUAACGGGUCUCCCUGCUCCGGAGCAGACUGCGGGUUCGAGUCCCGUUCGGAACG [G12A C24G C33G A36C A37C A42C A65U] as the variant, how does the yeast fitness read?
**A.** The yeast fitness was no more than 0.5.

**Q.** For GUUCCGUUGGCAUAAUGGUAACGGGUCUCCCUCCUAAAGCGACGAUUGCGGGUUCGAGUCCCGUACGCUACG [G12A C24G G38A A40C A43C C46U G68C A69U], which yeast fitness is on record?
**A.** The yeast fitness was no more than 0.5.

**Q.** With GUUCCGUUGGCAUAAUGGUAACGGGGCUCCCUCCUAAGGUGAAGACUGCGGGUUCGAGUCCCGUACGGAACG [G12A C24G U26G A40U] as the variant, how does the yeast fitness read?
**A.** Its yeast fitness is no more than 0.5.

**Q.** Which yeast fitness does the source give for GUUCCGUUGGCAUAAUGGUAACGGGGCUCCCUCCUAAGCAGAAGACUGGGGGUUCGAGUCCCGUACGGAACG [G12A C24G U26G G39C C49G] here?
**A.** Its yeast fitness is 0.511.

**Q.** With GUUCCGUUGGCAUAAUGGUAACGGGUCUCCCUCCAAAGGUACAGACUGCGGGUUCGAGUCCCGUACGGAACG [G12A C24G U35A A40U G41A A42C] as the variant, how does the yeast fitness read?
**A.** Its yeast fitness is no more than 0.5.

**Q.** With GUUCCGUUGGCAUAAUGGUAACGUGUCUCCCUCCUAAGGAGAAGACUGCGGGUUCGAGUCCCGUACGGAACG [G12A C24U] as the variant, how does the yeast fitness read?
**A.** Its yeast fitness is 0.697.

**Q.** With GUUCCGUUGGCAUAAUGGUAACGUGUCUCCCUCCUCAGGAGAAGAUUGCGGGUUCGAGUUCCGUCCGGAACG [G12A C24U A36C C46U C60U A65C] as the variant, how does the yeast fitness read?
**A.** Its yeast fitness is 0.729.

**Q.** For GUUCCGUUGGCAUAAUGGUAACGUGUCUACCUCCUAAGGAGAAGACUGCGGGUUCGAGUCCCGUACGGAACG [G12A C24U C29A], which yeast fitness is on record?
**A.** The yeast fitness was no more than 0.5.

**Q.** For GUUCCGUUGGCAUAAUGGUAACGUGUCUCCGUCCUAAGGAGAAGACUGCGGGUUCGAGUCCCGUACGGAACG [G12A C24U C31G], which yeast fitness is on record?
**A.** The yeast fitness was 0.532.

**Q.** With GUUCCGUUGGCAUAAUGGUAACGUGUCUCCCUCGUAAGGAGAAGACUGCGGGUUCGAGUCCCGUACGGAACG [G12A C24U C34G] as the variant, how does the yeast fitness read?
**A.** The yeast fitness was 0.696.

**Q.** Which yeast fitness does the source give for GUUCCGUUGGCAUAAUGGUAACGUGUCUCCCUCUUAAGGAGAAGACUGCGGGUUCGAGUCCCGUACGGAACG [G12A C24U C34U] here?
**A.** The yeast fitness was 0.519.

**Q.** Which yeast fitness does the source give for GUUCCGUUGGCAUAAUGGUAACGUGUCUCCCUCUUAAGGAGAAGACUGCGGGUUCGACUCCGGUACAGAACG [G12A C24U C34U G58C C62G G67A] here?
**A.** The yeast fitness was 0.542.

**Q.** Which yeast fitness does the source give for GUUCCGUUGGCAUAAUGGUAACGUGUCUCCCUCCUAACGAGAAGACUGCGGGUUCGAGUCCGGUACGGAACG [G12A C24U G38C C62G] here?
**A.** Its yeast fitness is no more than 0.5.

**Q.** For GUUCCGUUGGCAUAAUGGUAACGUGUCUCCCUCCUAAGGAGAAGACUGCGGGUUCGAAACCCGUUCGGAACG [G12A C24U G58A U59A A65U], which yeast fitness is on record?
**A.** The yeast fitness was no more than 0.5.
